From ChEMBL document CHEMBL1143667, “Synthesis and pharmacological evaluation of 6,7-indolo/thiazolo-morphinans--further SAR of levorphanol” (J Med Chem, 2007)
Active and inactive are the calls of the source. The rule behind the calls is not given here.

Tests used:
[1] = biological target: T1, Kappa-type opioid receptor (Homo sapiens, UniProt P41145); assay: Displacement of [3H]U-69593 from human kappa opioid receptor expressed in CHO membrane; type: cell membranes
In short: (§1)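 CHO membranes (0.5 mg protein/sample) incubated 60 min at 25 °C with [3H]DAMGO (µ) or [3H]U69,593 (κ) and 12 compound concentrations in 1 mL 50 mM Tris-HCl, pH 7.5. Nonspecific binding with 10 µM naloxone. Mean ± SEM of three experiments in triplicate.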

[2] = biological target: Opioid receptors; delta & kappa (Homo sapiens) (UniProt P41145+P41143); assay: Selectivity for human kappa opioid receptor over human delta opioid receptor; type: protein assay
[3] = biological target: T2, Delta-type opioid receptor (Homo sapiens, UniProt P41143); assay: Antagonist activity at human delta opioid receptor expressed in CHO membrane assessed as inhibition of SNC80-induced [35S]GTPgammaS binding; type: functional, cell membranes
[4] = biological target: T2, Delta-type opioid receptor; assay: Agonist activity at human delta opioid receptor expressed in CHO membrane assessed as stimulation of [35S]GTP-gamma-S binding; type: functional, cell membranes
Mu-type opioid receptor [5] = biological target: T3, Mu-type opioid receptor (Homo sapiens, UniProt P35372); assay: Displacement of [3H]DAMGO from human mu opioid receptor expressed in CHO membrane; type: cell membranes; in short: as §1
[6] = biological target: Opioid receptors; mu & kappa (Homo sapiens) (UniProt P41145+P35372); assay: Selectivity for human kappa opioid receptor over human mu opioid receptor; type: protein assay
[7] = biological target: T2, Delta-type opioid receptor; assay: Displacement of [3H]naltrindole from human delta opioid receptor expressed in CHO membrane; type: cell membranes
In short: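 CHO membranes (0.5 mg protein/sample) incubated at 25 °C with δ-specific radioligand and 12 compound concentrations in 1 mL 50 mM Tris-HCl, pH 7.5; nonspecific binding with 10 µM naloxone. Three experiments in triplicate.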

[8] = biological target: T1, Kappa-type opioid receptor; assay: Antagonist activity at human kappa opioid receptor expressed in CHO membrane assessed as inhibition of U50488-induced [35S]GTP-gamma-S binding; type: functional, cell membranes
In short: (§2)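 Antagonism measured in CHO membranes expressing κ receptor with 100 nM U50,488, or µ receptor with 200 nM DAMGO, plus test compound and 0.8 nM [35S]GTPγS, 3 µM GDP. Filtration and scintillation readout; IC50 and Imax from three experiments in triplicate.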

[9] = biological target: T1, Kappa-type opioid receptor; assay: Agonist activity at human kappa opioid receptor expressed in CHO membrane assessed as stimulation of [35S]GTP-gamma-S binding; type: functional, cell membranes
In short: (§3)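 Membranes from CHO cells stably expressing human κ (15 µg protein/tube) or µ (7.5 µg/tube) receptor; 12 agonist concentrations, 60 min at 30 °C in Tris-HCl/MgCl2/NaCl/EGTA buffer pH 7.4 with 3 µM GDP and [35S]GTPγS (0.8 nM). Nonspecific binding with 10 µM unlabeled GTPγS; filtration, scintillation counting. Stimulation as % over basal; at least three experiments in triplicate.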

Mu-type opioid receptor [10] = biological target: T3, Mu-type opioid receptor; assay: Antagonist activity at human mu opioid receptor expressed in CHO membrane assessed as inhibition of DAMGO-induced [35S]GTP-gamma-S binding; type: functional, cell membranes; in short: as §2
Mu-type opioid receptor [11] = biological target: T3, Mu-type opioid receptor; assay: Agonist activity at human mu opioid receptor expressed in CHO membrane assessed as stimulation of [35S]GTPgammaS binding; type: functional, cell membranes; in short: as §3

T2 sequence (P41143 whole entry): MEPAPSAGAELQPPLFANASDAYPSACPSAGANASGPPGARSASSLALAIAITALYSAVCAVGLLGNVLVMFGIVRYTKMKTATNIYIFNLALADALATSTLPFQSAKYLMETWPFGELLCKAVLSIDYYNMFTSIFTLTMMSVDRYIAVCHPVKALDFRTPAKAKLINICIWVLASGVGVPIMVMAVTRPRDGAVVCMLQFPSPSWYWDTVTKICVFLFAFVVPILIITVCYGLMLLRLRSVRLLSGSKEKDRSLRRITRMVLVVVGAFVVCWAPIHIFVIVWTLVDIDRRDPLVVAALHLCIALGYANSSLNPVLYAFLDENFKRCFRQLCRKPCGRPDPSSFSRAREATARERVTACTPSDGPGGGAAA
Chain of Opioid receptors; delta & kappa (Homo sapiens) (P41143 whole entry, looked up): as the sequence (P41143 whole entry) above
Chain of Opioid receptors; delta & kappa (Homo sapiens) (P41145 whole entry, looked up): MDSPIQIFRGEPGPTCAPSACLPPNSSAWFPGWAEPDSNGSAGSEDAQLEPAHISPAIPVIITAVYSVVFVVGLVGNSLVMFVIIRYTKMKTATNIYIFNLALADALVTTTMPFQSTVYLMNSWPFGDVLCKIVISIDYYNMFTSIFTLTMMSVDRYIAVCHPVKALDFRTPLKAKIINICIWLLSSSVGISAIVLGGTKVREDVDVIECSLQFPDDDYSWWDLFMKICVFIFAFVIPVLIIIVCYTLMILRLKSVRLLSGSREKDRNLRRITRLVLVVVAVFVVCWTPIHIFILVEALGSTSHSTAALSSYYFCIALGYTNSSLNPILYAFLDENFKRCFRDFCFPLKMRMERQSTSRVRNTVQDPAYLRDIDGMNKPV
T3 sequence (P35372 whole entry): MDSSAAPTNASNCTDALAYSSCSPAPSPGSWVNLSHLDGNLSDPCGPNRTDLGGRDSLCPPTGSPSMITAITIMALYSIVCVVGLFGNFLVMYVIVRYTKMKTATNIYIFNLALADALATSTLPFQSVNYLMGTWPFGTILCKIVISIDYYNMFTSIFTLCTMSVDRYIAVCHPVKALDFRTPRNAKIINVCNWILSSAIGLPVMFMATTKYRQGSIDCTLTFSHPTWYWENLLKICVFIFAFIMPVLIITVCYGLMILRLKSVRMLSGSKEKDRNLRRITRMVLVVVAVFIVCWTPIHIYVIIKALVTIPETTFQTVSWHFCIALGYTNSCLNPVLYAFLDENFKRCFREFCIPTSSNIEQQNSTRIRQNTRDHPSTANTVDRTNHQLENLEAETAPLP
Chain of Opioid receptors; mu & kappa (Homo sapiens) (P35372 whole entry, looked up): as the sequence (P35372 whole entry) above
Chain of Opioid receptors; mu & kappa (Homo sapiens) (P41145 whole entry, looked up): as the sequence (P41145 whole entry, looked up) above
T1 sequence (P41145 whole entry): as the sequence (P41145 whole entry, looked up) above

Structure (SMILES)	Ki [1]	Ratio Ki [2]	Activity [3]	EC50 [4]	Emax [4]	Ki (Mu-type opioid receptor [5])	Ratio Ki [6]	Ki [7]	Activity [8]	EC50 [9]	Emax [9]	IC50 [3]	Imax [3]	Imax (Mu-type opioid receptor [10])	EC50 (Mu-type opioid receptor [11])	Emax (Mu-type opioid receptor [11])	IC50 [8]	Imax [8]	IC50 (Mu-type opioid receptor [10])
COc1ccc2c(c1)[C@]13CCN(CC4CCC4)[C@H](C2)[C@@H]1Cc1c([nH]c2ccccc12)C3	89 nM	0.1	inactive	23 nM	54%	330 nM	4	8.7 nM	–	–	–	–	–	–	–	–	–	–	–
Oc1ccc2c(c1)[C@]13CCN(CC4CCC4)[C@H](C2)[C@@H]1Cc1c([nH]c2ccccc12)C3	1 nM	0.2	–	0.8 nM	37%	3.9 nM	4	0.17 nM	inactive	190 nM	87%	0.6 nM	55%	23%	110 nM	68%	–	–	–
CN1CC[C@]23Cc4[nH]c5ccccc5c4C[C@H]2[C@H]1Cc1ccc(O)cc13	14 nM	0.03	–	0.47 nM	23%	22 nM	1.6	0.35 nM	–	–	–	1.5 nM	45%	–	–	–	–	–	–
Oc1ccc2c(c1)[C@]13CCN(CC4CC4)[C@H](C2)[C@@H]1Cc1c([nH]c2ccccc12)C3	0.64 nM	0.3	–	0.16 nM	22%	1.1 nM	2	0.19 nM	–	61 nM	67%	1.2 nM	73%	84%	92 nM	47%	17 nM	49%	12 nM
Nc1nc2c(s1)C[C@H]1[C@H]3Cc4ccc(O)cc4[C@@]1(CCN3CC1CC1)C2	0.07 nM	–	inactive	0.17 nM	49%	–	–	0.23 nM	inactive	0.34 nM	37%	–	–	–	–	–	–	–	–
CN1CC[C@]23Cc4nc(N)sc4C[C@H]2[C@H]1Cc1ccc(O)cc13	2.2 nM	2	inactive	8.4 nM	67%	0.49 nM	0.2	4.2 nM	inactive	21 nM	44%	–	–	45%	140 nM	42%	–	–	–
Nc1nc2c(s1)C[C@H]1[C@H]3Cc4ccc(O)cc4[C@@]1(CCN3CC1CCC1)C2	0.14 nM	8	inactive	2.5 nM	51%	0.37 nM	3	1.1 nM	–	2.6 nM	40%	–	–	68%	2.6 nM	33%	93 nM	44%	26 nM
COc1ccc2c(c1)[C@]13CCN(C)[C@H](C2)[C@@H]1Cc1c([nH]c2ccccc12)C3	390 nM	0.1	–	–	–	340 nM	0.9	35 nM	–	–	–	–	–	–	–	–	–	–	–
COc1ccc2c(c1)[C@]13CCN(CC4CC4)[C@H](C2)[C@@H]1Cc1c([nH]c2ccccc12)C3	1.4 nM	1	inactive	1.5 nM	56%	5.9 nM	4	1.5 nM	inactive	24 nM	68%	–	–	43%	1.7 nM	72%	–	–	440 nM
